Experimental data as given in ChEMBL document CHEMBL2202974 (J Med Chem, 2011).

Legend:
[1] = Drug uptake in SB612111-pretreated monkey amygdala at 4.92 to 6.6 mCi, iv administered at 10 mins post SB612111-treatment measured from 10 to 120 mins by PET imaging analysis; type: ADME, organism-based, Macaca mulatta; settings: rhesus monkey, in vivo
[2] = Drug uptake in monkey hypothalamus at 6.2 mCi, iv administered as bolus dose followed by SB612111-treatment at 40 mins measured at 100 mins by PET imaging analysis; type: ADME, organism-based, Macaca mulatta; settings: rhesus monkey, in vivo
Method in brief: (§1)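 Anesthetised rhesus monkey given iv bolus of radioligand; the NOP antagonist was given at 40 min after radioligand to test displacement. PET regional time-activity curves were expressed as %SUV.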

[3] = Drug uptake in monkey caudate at 6.2 mCi, iv administered as bolus dose followed by naloxone-treatment at 37 mins measured at 120 mins by PET imaging analysis; type: ADME, organism-based, Macaca mulatta, Caudate nucleus; settings: rhesus monkey, in vivo, 2 h
Method in brief: (§2)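 Anesthetised rhesus monkey given iv bolus of radioligand; a high dose of naloxone was given at 37 min after radioligand. PET regional time-activity curves were expressed as %SUV.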

[4] = test system: Brain; experiment: Drug uptake in 129/S6 mouse brain at 0.6 nM after 120 mins by autoradiographic analysis; type: ADME, tissue-based
[5] = Drug uptake in SB612111-pretreated monkey cerebellum at 4.92 to 6.6 mCi, iv administered at 10 mins post SB612111-treatment measured within 10 mins by PET imaging analysis; type: ADME, organism-based, Macaca mulatta; settings: rhesus monkey, in vivo
[6] = Metabolic stability in monkey plasma at 4.9 to 6.6 mCi, iv administered as bolus dose up to 100 mins; type: ADME, organism-based, Macaca mulatta; settings: rhesus monkey, read-out: Stability
Method in brief: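 For baseline scans, male rhesus monkeys were immobilized with ketamine and kept under 1–3% isoflurane. Plasma sampled during the scan was extracted into acetonitrile, and the supernatant was analysed by HPLC for the parent fraction.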

[7] = Drug uptake in SB612111-pretreated monkey lateral temporal cortex at 4.92 to 6.6 mCi, iv administered at 10 mins post SB612111-treatment measured from 10 to 120 mins by PET imaging analysis; type: ADME, organism-based, Macaca mulatta; settings: rhesus monkey, in vivo
[8] = Drug uptake in monkey hypothalamus at 4.92 to 6.6 mCi, iv administered as bolus dose measured at 120 mins by PET imaging analysis; type: ADME, organism-based, Macaca mulatta; settings: rhesus monkey, in vivo, 2 h
[9] = Drug uptake in SB612111-pretreated monkey amygdala at 4.92 to 6.6 mCi, iv administered at 10 mins post SB612111-treatment measured within 10 mins by PET imaging analysis; type: ADME, organism-based, Macaca mulatta; settings: rhesus monkey, in vivo
[10] = Drug uptake in monkey lateral temporal cortex at 4.92 to 6.6 mCi, iv administered as bolus dose measured at 120 mins by PET imaging analysis; type: ADME, organism-based, Macaca mulatta; settings: rhesus monkey, in vivo, 2 h
[11] = Drug uptake in monkey lateral temporal cortex at 6.2 mCi, iv administered as bolus dose followed by naloxone-treatment at 37 mins measured at 120 mins by PET imaging analysis; type: ADME, organism-based, Macaca mulatta; settings: rhesus monkey, in vivo, 2 h; method in brief: as §2
[12] = Drug uptake in monkey hypothalamus at 4.92 to 6.6 mCi, iv administered as bolus dose measured up to 20 mins by PET imaging analysis; type: ADME, organism-based, Macaca mulatta; settings: rhesus monkey, in vivo
[13] = Drug uptake in monkey amygdala at 4.92 to 6.6 mCi, iv administered as bolus dose measured at 120 mins by PET imaging analysis; type: ADME, organism-based, Macaca mulatta; settings: rhesus monkey, in vivo, 2 h
[14] = Drug uptake in SB612111-pretreated monkey hypothalamus at 4.92 to 6.6 mCi, iv administered at 10 mins post SB612111-treatment measured within 10 mins by PET imaging analysis; type: ADME, organism-based, Macaca mulatta; settings: rhesus monkey, in vivo
[15] = Drug uptake in monkey cerebellum at 4.92 to 6.6 mCi, iv administered as bolus dose measured up to 20 mins by PET imaging analysis; type: ADME, organism-based, Macaca mulatta; settings: rhesus monkey, in vivo
[16] = Drug uptake in monkey caudate at 6.2 mCi, iv administered as bolus dose followed by SB612111-treatment at 40 mins measured at 100 mins by PET imaging analysis; type: ADME, organism-based, Macaca mulatta, Caudate nucleus; settings: rhesus monkey, in vivo; method in brief: as §1
[17] = Drug uptake in monkey amygdala at 4.92 to 6.6 mCi, iv administered as bolus dose measured up to 20 mins by PET imaging analysis; type: ADME, organism-based, Macaca mulatta; settings: rhesus monkey, in vivo
[18] = Drug uptake in SB612111-pretreated monkey caudate at 4.92 to 6.6 mCi, iv administered at 10 mins post SB612111-treatment measured from 10 to 120 mins by PET imaging analysis; type: ADME, organism-based, Macaca mulatta, Caudate nucleus; settings: rhesus monkey, in vivo
[19] = Fraction unbound in monkey plasma; type: ADME, cell-free, Macaca mulatta; settings: rhesus monkey
Method in brief: (§3)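 Plasma free fraction of the radioligand measured in vitro. Monkey: 3 samples from each of two monkeys (n = 6). Human: pooled plasma, three samples from each of two subjects.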

[20] = Drug uptake in monkey lateral temporal cortex at 4.92 to 6.6 mCi, iv administered as bolus dose measured up to 20 mins by PET imaging analysis; type: ADME, organism-based, Macaca mulatta; settings: rhesus monkey, in vivo
[21] = Drug uptake in SB612111-pretreated monkey caudate at 4.92 to 6.6 mCi, iv administered at 10 mins post SB612111-treatment measured within 10 mins by PET imaging analysis; type: ADME, organism-based, Macaca mulatta, Caudate nucleus; settings: rhesus monkey, in vivo
[22] = Drug uptake in SB612111-pretreated monkey hypothalamus at 4.92 to 6.6 mCi, iv administered at 10 mins post SB612111-treatment measured from 10 to 120 mins by PET imaging analysis; type: ADME, organism-based, Macaca mulatta; settings: rhesus monkey, in vivo
[23] = Metabolic stability in monkey blood for 0.5 hrs; type: ADME, tissue-based, Macaca mulatta; settings: rhesus monkey, read-out: Stability
Method in brief: (§4)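 The [11C]-labelled radioligand was incubated in vitro in monkey whole blood or monkey plasma for 0.5 h at room temperature. Stability was expressed as the percentage of radioactivity remaining as unchanged radioligand (n = 6).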

[24] = test system: Plasma; experiment: Drug metabolism in monkey plasma assessed as radiometabolite formation at 4.9 to 6.6 mCi, iv administered as bolus dose up to 100 mins; type: ADME, organism-based, Macaca mulatta; settings: rhesus monkey, in vivo
[25] = Drug uptake in monkey caudate at 4.92 to 6.6 mCi, iv administered as bolus dose measured at 120 mins by PET imaging analysis; type: ADME, organism-based, Macaca mulatta, Caudate nucleus; settings: rhesus monkey, in vivo, 2 h
[26] = Drug uptake in monkey hypothalamus at 6.2 mCi, iv administered as bolus dose followed by naloxone-treatment at 37 mins measured at 120 mins by PET imaging analysis; type: ADME, organism-based, Macaca mulatta; settings: rhesus monkey, in vivo, 2 h; method in brief: as §2
[27] = Drug uptake in monkey cerebellum at 4.92 to 6.6 mCi, iv administered as bolus dose measured at 120 mins by PET imaging analysis; type: ADME, organism-based, Macaca mulatta; settings: rhesus monkey, in vivo, 2 h
[28] = test system: Plasma; experiment: Metabolic stability in SB612111-pretreated monkey plasma at 4.9 to 6.6 mCi, iv administered as bolus dose 10 mins post SB612111-treatment up to 100 mins; type: ADME, organism-based, Macaca mulatta; settings: rhesus monkey, in vivo
Method in brief: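 Preblock scans were run in the same anesthetized (ketamine, isoflurane) rhesus monkeys about 3 h after the baseline scan. Plasma was extracted into acetonitrile, and the supernatant was analysed by HPLC to give the percentage of radioactivity present as unchanged radioligand over time.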

[29] = test system: Plasma; experiment: Drug metabolism in SB612111-pretreated monkey plasma assessed as radiometabolite formation at 4.9 to 6.6 mCi, iv administered as bolus dose 10 mins post SB612111-treatment up to 100 mins; type: ADME, organism-based, Macaca mulatta; settings: rhesus monkey, in vivo
[30] = Drug uptake in monkey amygdala at 6.2 mCi, iv administered as bolus dose followed by naloxone-treatment at 37 mins measured at 120 mins by PET imaging analysis; type: ADME, organism-based, Macaca mulatta; settings: rhesus monkey, in vivo, 2 h; method in brief: as §2
[31] = Drug uptake in SB612111-pretreated monkey cerebellum at 4.92 to 6.6 mCi, iv administered at 10 mins post SB612111-treatment measured from 10 to 120 mins by PET imaging analysis; type: ADME, organism-based, Macaca mulatta; settings: rhesus monkey, in vivo
[32] = Fraction unbound in human plasma; type: ADME, cell-free; method in brief: as §3
[33] = test system: Brain; experiment: Drug uptake in NOP knockout mouse brain at 0.6 nM after 120 mins by autoradiographic analysis; type: ADME, tissue-based
[34] = Drug uptake in monkey cerebellum at 6.2 mCi, iv administered as bolus dose followed by SB612111-treatment at 40 mins measured at 100 mins by PET imaging analysis; type: ADME, organism-based, Macaca mulatta; settings: rhesus monkey, in vivo; method in brief: as §1
[35] = Drug uptake in monkey amygdala at 6.2 mCi, iv administered as bolus dose followed by SB612111-treatment at 40 mins measured at 100 mins by PET imaging analysis; type: ADME, organism-based, Macaca mulatta; settings: rhesus monkey, in vivo; method in brief: as §1
[36] = Drug uptake in monkey lateral temporal cortex at 6.2 mCi, iv administered as bolus dose followed by SB612111-treatment at 40 mins measured at 100 mins by PET imaging analysis; type: ADME, organism-based, Macaca mulatta; settings: rhesus monkey, in vivo; method in brief: as §1
[37] = Drug uptake in monkey cerebellum at 6.2 mCi, iv administered as bolus dose followed by naloxone-treatment at 37 mins measured at 120 mins by PET imaging analysis; type: ADME, organism-based, Macaca mulatta; settings: rhesus monkey, in vivo, 2 h; method in brief: as §2
[38] = Drug uptake in SB612111-pretreated monkey lateral temporal cortex at 4.92 to 6.6 mCi, iv administered at 10 mins post SB612111-treatment measured within 10 mins by PET imaging analysis; type: ADME, organism-based, Macaca mulatta; settings: rhesus monkey, in vivo
[39] = Metabolic stability in monkey plasma for 0.5 hrs; type: ADME, cell-free, Macaca mulatta; settings: rhesus monkey, read-out: Stability; method in brief: as §4
[40] = Drug uptake in monkey caudate at 4.92 to 6.6 mCi, iv administered as bolus dose measured up to 20 mins by PET imaging analysis; type: ADME, organism-based, Macaca mulatta, Caudate nucleus; settings: rhesus monkey, in vivo
[41] = Chemical stability of the compound in sodium phosphate buffer after 2 hrs at pH 7.4; type: physicochemical; settings: read-out: Stability

[11CH3]NC(=O)[C@@H](Cc1ccccc1F)CN1CCC2(CC1)OCCc1cc(F)sc12
Drug uptake [1]: Not Active | Drug uptake [2]: Not Active | Drug uptake [3]: Not Active | Drug uptake [4]: Active | Drug uptake [5]: Active | remaining at 100 min [6]: 94.9% | Drug uptake [7]: Not Active | Drug uptake [8]: Not Active | Drug uptake [9]: Active | Drug uptake [10]: Not Active | Drug uptake [11]: Not Active | Drug uptake [12]: Active | Drug uptake [13]: Not Active | Drug uptake [14]: Active | Drug uptake [15]: Active | Drug uptake [16]: Not Active | Drug uptake [17]: Active | Drug uptake [18]: Not Active | fraction unbound [19]: 0.113 | Drug uptake [20]: Active | Drug uptake [21]: Active | Drug uptake [22]: Not Active | remaining at 0.5 h [23]: 100% | Drug metabolism [24]: Active | Drug uptake [25]: Not Active | Drug uptake [26]: Not Active | Drug uptake [27]: Not Active | Stability [28]: 94.9% | Drug metabolism [29]: Active | Drug uptake [30]: Not Active | Drug uptake [31]: Not Active | fraction unbound [32]: 0.11 | Drug uptake [33]: Not Active | Drug uptake [34]: Not Active | Drug uptake [35]: Not Active | Drug uptake [36]: Not Active | Drug uptake [37]: Not Active | Drug uptake [38]: Active | remaining at 0.5 h [39]: 99.9% | Drug uptake [40]: Active | remaining at 2 h [41]: 98.9%
